# pIC50, pKi: −log10 of the molar value.
# Tests used:
# [1] = Inhibition of Mycobacterium tuberculosis InhA assessed as residual enzyme activity by measuring NADH oxidation at 100 uM incubated for 10 mins by spectrophotometry
# [2] = Inhibition of Mycobacterium tuberculosis InhA assessed as effect on NADH oxidation incubated for 10 mins by spectrophotometry
# [3] = Mixed type inhibition of Mycobacterium tuberculosis InhA assessed as effect on NADH oxidation incubated for 10 mins by spectrophotometry
# In short: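 Inhibition type and Ki were taken from the continuous spectrophotometric InhA assay. DD-CoA was the substrate, and its Km was determined alongside.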
smiles,measurement,setting,value
Cc1c(CN(C)C(=O)/C=C/c2cnc3c(c2)CCC(=O)N3)c2ccccc2n1C,Activity,[1],> 50%
COc1ccc(-c2[nH]c3ccccc3c2CCC(=O)Nc2ncccc2C)cc1,pIC50,[2],4.85
same,Activity,[1],> 50%
Oc1cc(Cl)ccc1Oc1ccc(Cl)cc1Cl,Activity,[1],> 50%
Cc1cc2ncn(Cc3ccc(Cl)c(Cl)c3)c2cc1C,pKi,[3],5.40
same,pIC50,[2],5.00
same,Activity,[1],> 50%

# — ChEMBL document CHEMBL4715801, “Discovery of Mycobacterium tuberculosis InhA Inhibitors by Binding Sites Comparison and Ligands Prediction” (J Med Chem, 2016)
